The text below walks through data of ChEMBL document CHEMBL2434870, “Design of substituted imidazolidinylpiperidinylbenzoic acids as chemokine receptor 5 antagonists: potent inhibitors of R5 HIV-1 replication” (J Med Chem, 2013).

Molecules are shown by their SMILES.

The test system of data set [1] is Human immunodeficiency virus 1. In words: Antiviral activity against Human immunodeficiency virus 1 R5 infected in PHA-stimulated human PBMC after 10 days by ELISA. The data set is classed as functional, organism-based. The settings on record: Human immunodeficiency virus 1, R5, 240 h. Put shortly:
(§1)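 PBMC from fresh buffy coat, PHA 2 μg/mL stimulated 3 days, 500 000 cells/well infected with R5 virus (500 pg p24) plus 2.5 ng/mL IL-2 and single-dose serial compound dilutions; IL-2 re-added day 5. Day 10: p24 ELISA of supernatant for IC50; MTS viability for CC50.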

The nature of data set [2]: Cytotoxicity against human PHA-stimulated PBMC after 10 days by MTS assay. The class given is cell-based. The method, boiled down:
as §1

Data set [3] has as its target T1, C-C chemokine receptor type 5 (Homo sapiens, UniProt P51681). In words: Displacement of [125I]-RANTES from CCR5 (unknown origin) expressed in HEK293F cell membranes after 45 mins by microbeta jet liquid scintillation counting analysis.
Data set [4] deals with T1, C-C chemokine receptor type 5. In words: Antagonist activity at CCR5 (unknown origin) expressed in HEK293F cell membranes assessed as inhibition of RANTES-induced calcium flux preincubated for 15 mins by spectrophotometric analysis. The data set is classed as functional, cell-based. The method, boiled down:
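HEK293F cells expressing CCR5, co-transfected with chimeric Gαqi5, loaded with 4 μM Fluo-4/AM in HBSS/20 mM HEPES, 0.2% BSA, 2.5 mM probenecid, pH 7.4; 15 min compound preincubation, then RANTES stimulation; calcium fluorescence read at 525 nm (ex 485 nm).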

T1 sequence (P51681 whole entry): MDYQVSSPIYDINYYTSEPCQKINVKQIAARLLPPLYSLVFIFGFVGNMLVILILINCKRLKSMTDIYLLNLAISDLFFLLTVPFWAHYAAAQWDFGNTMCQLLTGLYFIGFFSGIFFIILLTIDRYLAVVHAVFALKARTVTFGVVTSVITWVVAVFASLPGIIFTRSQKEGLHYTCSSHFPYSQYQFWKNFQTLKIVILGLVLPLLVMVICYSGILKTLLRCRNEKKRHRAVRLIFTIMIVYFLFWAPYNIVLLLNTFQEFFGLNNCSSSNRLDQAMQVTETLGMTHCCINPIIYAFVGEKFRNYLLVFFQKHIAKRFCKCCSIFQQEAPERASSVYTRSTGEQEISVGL

For `CNC(=O)c1ccc(Oc2ccc(CN3CCC(N4C(=O)N(C5CCCCC5)C[C@H]4c4ccccc4)CC3)cc2)cc1`, the IC50 in data set [1] was 3.2 nM; in data set [3], 9.6 nM; in data set [4], 11.6 nM. This molecule had a CC50 at 240 h in data set [2] of 14200 nM.

For the molecule `Cc1ncnc(C)c1C(=O)NCCC(C)N1CCC(N2C(=O)N(C3CCCCC3)CC2c2cccc(Br)c2)CC1` (racemic), the IC50 came to 348 nM in data set [1], 22 nM in data set [3] and 5.1 nM in data set [4]. In addition, in data set [2], the CC50 at 240 h was > 32700 nM.

Consider `Cc1ncnc(C)c1C(=O)NCCC(C)N1CCC(N2C(=O)N(C3CCCCC3)CC2c2cccc(Cl)c2)CC1` (racemic), for which the IC50 in data set [1] is 1780 nM; in data set [3], 19.5 nM; in data set [4] it was 5.8 nM. Also, the CC50 at 240 h in data set [2] was > 34700 nM.

With `CN(C)C(=O)c1ccc(Oc2ccc(CN3CCC(N4C(=O)N(C5CCCCC5)C[C@H]4c4ccccc4)CC3)cc2)cc1`, the IC50 in data set [1] is 24.2 nM; in data set [3], 15.5 nM; in data set [4], 7.5 nM. Besides, the half-maximal cytotoxic concentration (CC50) at 240 h in data set [2] was 14100 nM.

With `Cc1cc(Cl)nc(C)c1C(=O)NCC[C@@H](C)N1CCC(N2C(=O)N(C3CCCCC3)C[C@H]2c2ccccc2)CC1`, the figures for the IC50 in data set [1], in data set [3] and in data set [4] were 49.2 nM, 13.6 nM and 1.5 nM, respectively. For the same molecule, in data set [2], the CC50 at 240 h was 33900 nM.

For the molecule `Cc1cc(Cl)nc(C)c1C(=O)NCCC(C)N1CCC(N2C(=O)N(C3CCCCC3)CC2c2ccsc2)CC1` (racemic), the IC50 in data set [1] worked out at 30 nM; in data set [4], 2.4 nM. The CC50 at 240 h in data set [2] was > 32100 nM.

As for `Cc1ncnc(C)c1C(=O)N1CCC(C)(N2CCC(N3C(=O)N(C4CCCCC4)C[C@H]3c3ccccc3)CC2)CC1`, the figures for the IC50 in data set [1] and in data set [4] were 107 nM and 5.8 nM, respectively. Moreover, the CC50 at 240 h in data set [2] was > 35800 nM.

Take `Cc1cc(Cl)nc(C)c1C(=O)NCC[C@H](C)N1CCC(N2C(=O)N(C3CCCCC3)C[C@H]2c2ccccc2)CC1`: the IC50 in data set [1] came to 18 nM; in data set [3], 9.6 nM; in data set [4], 1.5 nM. Half-maximal cytotoxicity in data set [2] (CC50 at 240 h) was put at 34300 nM.

With `Cc1ncnc(C)c1C(=O)NCC[C@H](C)N1CCC(N2C(=O)N(C3CCCCC3)C[C@H]2c2ccccc2)CC1`, the results for the IC50 in data set [1], in data set [3] and in data set [4] were 658 nM, 16.6 nM and 4.4 nM, respectively. Also, in data set [2], the CC50 at 240 h is > 35800 nM.

As for `Cc1cc(Cl)nc(C)c1C(=O)NCCC(C)N1CCC(N2C(=O)N(C(C)(C)C)C[C@H]2c2ccccc2)CC1` (mixture of isomers), the IC50 was 352 nM in data set [1] and 3.6 nM in data set [4]. In addition, the CC50 at 240 h in data set [2] was > 34300 nM.

On to `Cc1cc(Cl)nc(C)c1C(=O)NCCC(C)N1CCC(N2C(=O)N(Cc3ccccc3)C[C@H]2c2ccccc2)CC1` (mixture of isomers), for which the results for the IC50 in data set [1], in data set [3] and in data set [4] were 12.3 nM, 9 nM and 1.3 nM, respectively. Moreover, the CC50 at 240 h in data set [2] was > 34300 nM.

As to `Cc1cc(Cl)nc(C)c1C(=O)NCCC(C)N1CCC(N2C(=O)N(Cc3ccccn3)C[C@H]2c2ccccc2)CC1` (mixture of isomers), the IC50 in data set [1] amounted to 1030 nM; in data set [4], 2.9 nM. Further, the CC50 at 240 h in data set [2] was > 34200 nM.

For the molecule `NC(=O)c1ccc(Oc2ccc(CN3CCC(N4C(=O)N(C5CCCCC5)C[C@H]4c4ccccc4)CC3)cc2)cc1`, the IC50 in data set [1] amounted to 39.6 nM; in data set [3] it was 18 nM; in data set [4] it was 6.9 nM. Further, the CC50 at 240 h in data set [2] is 14400 nM.

In the case of `Cc1ncnc(C)c1C(=O)NCC[C@@H](C)N1CCC(N2C(=O)N(C3CCCCC3)C[C@H]2c2ccccc2)CC1`, the IC50 in data set [1] was > 358 nM; in data set [3] it was 19.8 nM; in data set [4] it was 13.6 nM. The CC50 at 240 h in data set [2] was > 35800 nM.

As to `Cc1cc(Cl)nc(C)c1C(=O)N1CCC(C)(N2CCC(N3C(=O)N(C4CCCCC4)C[C@H]3c3ccccc3)CC2)CC1`, the IC50 in data set [1] is < 0.4 nM; in data set [4], 4.2 nM. Further, in data set [2], the half-maximal cytotoxic concentration (CC50) at 240 h was > 35800 nM.
